From ChEMBL document CHEMBL1135063, “Cytotoxic and antibacterial activity of 2-oxopurine derivatives” (Bioorg Med Chem Lett, 2002)
Converted amounts (≈) assume the structure as drawn.

Legend:
[1] = system: K562; assay: Concentration that reduces [3H]thymidine incorporation by 50% in chronic myelogenous leukemia cell line K-562 after 5 h; type: functional, cell-based; details: Homo sapiens
Outline: (§1)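 K-562 cells in RPMI 1640 with 10% FCS, 2 mM L-glutamine and kanamycin, 5% CO2. Log-phase cells seeded at 4 × 10^4 cells/mL and exposed to compound (DMSO, 0.05% final) over a 10 to 0.078 range for 5 h. Cells were then pulsed 2 h with [3H]-thymidine, harvested onto fiberglass filters and counted. IC50 is the concentration inhibiting incorporation by 50%. Values are given with SD.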

[2] = system: K562; assay: Cytotoxicity against chronic myelogenous leukemia cell line K-562 was determined by measuring [3H]thymidine incorporation at a concentration of 1.25 ug/mL after 48 h; type: functional; details: Homo sapiens
Outline: (§2)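 K-562 cells in RPMI 1640 with 10% FCS, 2 mM L-glutamine and kanamycin, humidified 5% CO2. Log-phase cells seeded at 2 × 10^4 cells/mL and exposed to compound (DMSO, 0.05% final) over a 10 to 0.078 range for 48 h. Cells were then pulsed 2 h with [3H]-thymidine, filter-harvested and cell-associated radioactivity counted. Percent inhibition or IC50 is reported with SD.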

[3] = system: K562; assay: Cytotoxicity against chronic myelogenous leukemia cell line K-562 was determined by measuring [3H]-thymidine incorporation at a concentration of 1.25 ug/mL after 5 h; type: functional; details: Homo sapiens; outline: as §1
[4] = system: K562; assay: Cytotoxicity against chronic myelogenous leukemia cell line K-562 was determined by measuring [3H]thymidine incorporation after 48 h; type: functional, cell-based; details: Homo sapiens; outline: as §2
[5] = system: K562; assay: Cytotoxicity against chronic myelogenous leukemia cell line K-562 was determined by measuring [3H]thymidine incorporation at a concentration of 10 ug/mL after 5 h; type: functional; details: Homo sapiens; outline: as §1
[6] = system: K562; assay: Cytotoxicity against chronic myelogenous leukemia cell line K-562 was determined by measuring [3H]thymidine incorporation at a concentration 10 ug/mL after 48 h; type: functional; details: Homo sapiens; outline: as §2
[7] = system: K562; assay: Cytotoxicity against chronic myelogenous leukemia cell line K-562 was determined by measuring [3H]thymidine incorporation after 5 h; type: functional, cell-based; details: Homo sapiens; outline: as §1
[8] = system: Lacticaseibacillus casei; assay: Tested for antibacterial activity against Lactobacillus casei; type: functional
[9] = system: Mycobacterium tuberculosis; assay: Tested for percent inhibition against Mycobacterium tuberculosis at 12.5 ug/mL concentration; type: functional
Outline: (§3)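 M. tuberculosis H37Rv (ATCC 27294) grown in BACTEC 12B medium; inhibition read out by Microplate Alamar Blue assay.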

[10] = system: Mycobacterium tuberculosis; assay: Tested for percent inhibition against Mycobacterium tuberculosis at concentration of 12.5 ug/mL; type: functional; outline: as §3
[11] = system: K562; assay: Cytotoxicity against chronic myelogenous leukemia cell line K-562 was determined by measuring [3H]thymidine incorporation at a concentration of 10 ug/mL after 48 h; type: functional; details: Homo sapiens; outline: as §2
[12] = system: Lacticaseibacillus casei; assay: Tested for inhibitory effect on Gram-positive bacterium; Lactobacillus casei; type: functional
[13] = system: K562; assay: Cytotoxicity against chronic myelogenous leukemia cell line K-562 was determined by measuring [3H]thymidine incorporation at a concentration of 1 ug/mL after 5 h; type: functional; details: Homo sapiens; outline: as §1
[14] = system: K562; assay: Cytotoxicity against chronic myelogenous leukemia cell line K-562 was determined by measuring [3H]thymidine incorporation at a concentration 1 ug/mL after 48 h; type: functional; details: Homo sapiens; outline: as §2
[15] = system: Mycobacterium tuberculosis; assay: Tested for percent inhibition against Mycobacterium tuberculosis at a concentration of 12.5 ug/mL; type: functional; outline: as §3
[16] = system: Vero; assay: Tested for inhibition against Vero cells at 12.5 ug/mL; type: functional, cell-based; details: Chlorocebus sabaeus
[17] = system: Mycobacterium tuberculosis; assay: Tested for percent inhibition against Mycobacterium tuberculosis at 12.5 ug/mL; type: functional; outline: as §3
[18] = system: K562; assay: Cytotoxicity against chronic myelogenous leukemia cell line K-562 was determined by measuring [3H]thymidine incorporation at a concentration of 1.00 ug/mL after 48 h; type: functional; details: Homo sapiens; outline: as §2
[19] = system: K562; assay: Cytotoxicity against chronic myelogenous leukemia cell line K-562 was determined by measuring [3H]thymidine incorporation at a concentration of 1.00 ug/mL after 5 h; type: functional; details: Homo sapiens; outline: as §1
[20] = system: Mycobacterium tuberculosis; assay: Tested for antibacterial activity against Mycobacterium tuberculosis; type: functional; outline: as §3
[21] = system: Mycobacterium avium; assay: Tested for percent inhibition against Mycobacterium avium at 12.5 ug/mL; type: functional
[22] = system: Mycobacterium tuberculosis; assay: Antibacterial activity was evaluated against Mycobacterium tuberculosis; type: functional; outline: as §3
[23] = system: K562; assay: Cytotoxicity against chronic myelogenous leukemia cell line K-562 determined using [3H]thymidine incorporation at a concentration 10 ug/mL after 48 h; type: functional; details: Homo sapiens; outline: as §2
[24] = system: K562; assay: Cytotoxicity against chronic myelogenous leukemia cell line K-562 determined using [3H]thymidine incorporation at a concentration of 1.00 ug/mL after 48 h; type: functional; details: Homo sapiens; outline: as §2

Row | Compound | IC50 [1] [µg/mL] | inhibition at 1.25 µg/mL [2] [%] | IC50 [4] [µg/mL] | inhibition at 10 µg/mL [5] [%] | inhibition at 10 µg/mL [6] [%] | also measured
1 | O=c1nc2c(ncn2Cc2ccccc2)c(C#CC2CC2)n1Cc1ccccc1 | 0.4 (≈ 1.05 µM) | 100 | 0.2 (≈ 0.526 µM) | 98 | 97 | inhibition at 1.25 µg/mL [3]: 98%
2 | Sc1ncnc2nc[nH]c12 [MERCAPTOPURINE ANHYDROUS] | – | – | 0.4 (≈ 2.63 µM) | – | – | IC50 [7]: 8.5 µg/mL (≈ 55.9 µM)
3 | O=c1nc2c(ncn2Cc2ccccc2)c(-c2ccccc2)n1Cc1ccccc1 | – | – | – | – | 70 | MIC [8]: > 10 µg/mL; inhibition at 12.5 µg/mL [9]: 0%
4 | O=c1nc2c(ncn2Cc2ccccc2)c(-c2cccs2)n1Cc1ccccc1 | – | – | – | – | – | MIC [8]: > 10 µg/mL; inhibition at 12.5 µg/mL [10]: 0%
5 | O=c1nc2c(cn1Cc1ccccc1)ncn2Cc1ccccc1 | > 10 | 5.7 | > 10 | 16 | – | inhibition at 10 µg/mL [11]: 37%; inhibition at 1.25 µg/mL [3]: 4.4%
6 | O=C1N(Cc2ccccc2)c2nc[nH]c2C(c2ccccc2)N1Cc1ccccc1 (configuration not stated) | – | – | > 10 | – | 32 | MIC [12]: 10 µg/mL (≈ 25.3 µM)
7 | O=C1Nc2c(ncn2Cc2ccccc2)C(C#CC2CC2)(C(F)(F)F)N1Cc1ccccc1 (configuration not stated) | 0.4 (≈ 0.888 µM) | 99 | 0.2 (≈ 0.444 µM) | 94 | 100 | inhibition at 1.25 µg/mL [3]: 66%
8 | CC(C)C1c2ncn(Cc3ccccc3)c2NC(=O)N1Cc1ccccc1 (configuration not stated) | – | – | 10 (≈ 27.7 µM) | – | 51 | –
9 | O=C1Nc2[nH]cnc2C(C#CC2CC2)(C(F)(F)F)N1 (configuration not stated) | > 1 | – | > 1 | – | – | inhibition at 1 µg/mL [13]: 0.3%; inhibition at 1 µg/mL [14]: 0.8%
10 | O=C1Nc2c(ncn2Cc2ccccc2)C(C(F)(F)F)N1Cc1ccccc1 (configuration not stated) | 10 (≈ 25.9 µM) | 26 | 2 (≈ 5.18 µM) | 51 | 97 | inhibition at 1.25 µg/mL [3]: 15.4%
11 | O=c1nc2c(ncn2Cc2ccccc2)c(-c2ccco2)n1Cc1ccccc1 | – | – | – | – | – | MIC [8]: > 10 µg/mL; inhibition at 12.5 µg/mL [15]: 0%
12 | O=c1nc2c(ncn2Cc2ccccc2)c(C#Cc2ccccc2)n1Cc1ccccc1 | 1 (≈ 2.4 µM) | – | 0.7 (≈ 1.68 µM) | – | 100 | IC50 [16]: < 0.2 µg/mL; inhibition at 12.5 µg/mL [17]: 95%; inhibition at 1 µg/mL [18]: 90%; MIC [8]: > 10 µg/mL; inhibition at 1 µg/mL [19]: 48%; MIC [20]: 12.5 µg/mL (≈ 30 µM); inhibition at 12.5 µg/mL [21]: 60%
13 | O=C1Nc2ncn(Cc3ccccc3)c2C(c2ccccc2)N1Cc1ccccc1 (configuration not stated) | – | – | > 10 | – | 48 | –
14 | O=c1nc2c(ncn2Cc2ccccc2)c(C(F)(F)F)n1Cc1ccccc1 | – | – | > 10 | – | 11 | –
15 | O=C1Nc2c(ncn2Cc2ccccc2)C(C#CC2CC2)N1Cc1ccccc1 (configuration not stated) | 1.6 (≈ 4.18 µM) | 42 | 1.3 (≈ 3.4 µM) | 90 | 98 | inhibition at 1.25 µg/mL [3]: 35%
16 | Clc1nc(-c2cccs2)c2ncn(Cc3ccccc3)c2n1 | – | – | – | – | – | MIC [22]: 1.56 µg/mL (≈ 4.77 µM)
17 | CC1c2ncn(Cc3ccccc3)c2NC(=O)N1Cc1ccccc1 (configuration not stated) | 2.5 (≈ 7.52 µM) | 33 | 1.4 (≈ 4.21 µM) | 76.4 | 98 | –
18 | CC(C)c1c2ncn(Cc3ccccc3)c2nc(=O)n1Cc1ccccc1 | – | – | > 10 | – | 18 | –
19 | CCC1(c2ccccc2)c2ncn(Cc3ccccc3)c2NC(=O)N1Cc1ccccc1 (configuration not stated) | – | – | – | – | 80 | –
20 | O=C1Nc2c(ncn2Cc2ccccc2)C(C#Cc2ccccc2)N1Cc1ccccc1 (configuration not stated) | 1.4 (≈ 3.35 µM) | – | 0.8 (≈ 1.91 µM) | – | – | inhibition at 10 µg/mL [23]: 100%; inhibition at 1 µg/mL [24]: 59%; inhibition at 1 µg/mL [19]: 20%
21 | O=C1Nc2c(ncn2Cc2ccccc2)C(c2ccccc2)N1Cc1ccccc1 (configuration not stated) | 5.1 (≈ 12.9 µM) | 85 | 0.2 (≈ 0.507 µM) | 69 | 90 | inhibition at 1.25 µg/mL [3]: 9.1%
